Measured values: ChEMBL document CHEMBL4387722

Key:
[1] = Cytotoxicity against human THLE3 cells assessed as reduction in cell viability after 48 hrs by Alamar blue assay; assay type: cell-based
Method in brief: (§1)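 Alamar Blue viability read-out. Human liver (THLE-3) and kidney (HEK 293) cells incubated with compound for 48 h. Tested in dose-response to derive CC50.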

[2] = target: T1, Tyrosine-protein phosphatase non-receptor type 1 (Homo sapiens, UniProt P18031); test: Inhibition of human PTPN1 expressed in Escherichia coli Rosetta 2 (DE3) using pNPP as substrate after 45 mins by spectrophotometric method
T1 sequence (P18031 whole entry): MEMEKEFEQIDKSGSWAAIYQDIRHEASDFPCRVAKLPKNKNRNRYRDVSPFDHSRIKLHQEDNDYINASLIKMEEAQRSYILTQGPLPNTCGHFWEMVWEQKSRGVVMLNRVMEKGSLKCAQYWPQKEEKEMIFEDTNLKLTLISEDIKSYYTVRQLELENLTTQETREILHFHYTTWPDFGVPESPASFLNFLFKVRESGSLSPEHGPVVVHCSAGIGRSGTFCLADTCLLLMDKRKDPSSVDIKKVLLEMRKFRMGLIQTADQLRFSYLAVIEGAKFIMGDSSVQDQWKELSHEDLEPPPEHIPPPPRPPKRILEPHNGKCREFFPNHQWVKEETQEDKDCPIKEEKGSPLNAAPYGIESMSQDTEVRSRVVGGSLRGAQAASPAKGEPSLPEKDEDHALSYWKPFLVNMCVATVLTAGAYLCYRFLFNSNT

[3] = target: T2, Malate dehydrogenase, mitochondrial (Sus scrofa, UniProt P00346); test: Inhibition of refolded pig heart mitochondrial MDH preincubated with Escherichia coli GroEL/GroES for 45 mins using sodium mesoxalate as substrate followed by compound addition and measured after 20 to 30 mins by spectrometric analysis
T2 sequence (P00346 whole entry): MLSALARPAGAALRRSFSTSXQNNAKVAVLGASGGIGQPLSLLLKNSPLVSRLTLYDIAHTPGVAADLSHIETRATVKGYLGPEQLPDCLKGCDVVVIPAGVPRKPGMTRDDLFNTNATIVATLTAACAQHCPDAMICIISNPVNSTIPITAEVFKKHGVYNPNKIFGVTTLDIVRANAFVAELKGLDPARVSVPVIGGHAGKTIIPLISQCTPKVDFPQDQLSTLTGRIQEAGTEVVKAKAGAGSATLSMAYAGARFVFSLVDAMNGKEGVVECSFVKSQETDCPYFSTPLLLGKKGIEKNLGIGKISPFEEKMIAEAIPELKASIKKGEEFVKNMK

[4] = Cytotoxicity against human HEK293 cells assessed as reduction in cell viability after 48 hrs by Alamar blue assay; assay type: cell-based; method in brief: as §1
HSP60/HSP10 = HSP60/HSP10 (Homo sapiens, UniProt P10809); test: Inhibition of human HSP60 expressed in Escherichia coli Rosetta 2(DE3)/human HSP10 expressed in Escherichia coli Rosetta 2(DE3) pLysS cells assessed as reduction in HSP60/HSP10-mediated denatured pig heart mitochondrial MDH refolding by measuring MDH enzyme activity using sodium mesoxalate as substrate after 40 to 60 mins by spectrometric analysis
HSP60/HSP10, sequence (P10809 whole entry): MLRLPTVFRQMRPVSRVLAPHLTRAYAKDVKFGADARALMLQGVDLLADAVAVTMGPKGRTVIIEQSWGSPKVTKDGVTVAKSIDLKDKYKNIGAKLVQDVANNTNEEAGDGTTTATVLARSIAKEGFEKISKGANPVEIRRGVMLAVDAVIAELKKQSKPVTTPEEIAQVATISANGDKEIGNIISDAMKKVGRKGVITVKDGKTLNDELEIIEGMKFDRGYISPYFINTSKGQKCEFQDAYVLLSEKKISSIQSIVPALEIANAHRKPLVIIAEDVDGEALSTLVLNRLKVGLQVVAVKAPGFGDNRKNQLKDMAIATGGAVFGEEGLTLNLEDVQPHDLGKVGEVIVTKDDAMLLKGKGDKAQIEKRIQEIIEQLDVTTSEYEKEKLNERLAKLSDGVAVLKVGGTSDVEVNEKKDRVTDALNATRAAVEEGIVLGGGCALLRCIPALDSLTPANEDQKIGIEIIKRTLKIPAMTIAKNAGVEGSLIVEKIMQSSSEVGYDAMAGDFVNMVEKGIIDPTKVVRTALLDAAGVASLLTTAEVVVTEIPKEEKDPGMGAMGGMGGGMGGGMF
HSP60/HSP10, sequence (P61604 whole entry, further chain): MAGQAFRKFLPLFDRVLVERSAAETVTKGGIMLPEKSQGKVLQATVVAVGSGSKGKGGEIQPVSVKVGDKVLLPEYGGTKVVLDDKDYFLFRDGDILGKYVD

[5] = target: T3, Phosphotyrosine protein phosphatase (Mycobacterium tuberculosis, UniProt A0A045ISB3); test: Inhibition of Mycobacterium tuberculosis His-tagged PtpB expressed in Escherichia coli Rosetta 2 (DE3) using pNPP as substrate after 30 mins by spectrophotometric method
T3 sequence (A0A045ISB3 whole entry): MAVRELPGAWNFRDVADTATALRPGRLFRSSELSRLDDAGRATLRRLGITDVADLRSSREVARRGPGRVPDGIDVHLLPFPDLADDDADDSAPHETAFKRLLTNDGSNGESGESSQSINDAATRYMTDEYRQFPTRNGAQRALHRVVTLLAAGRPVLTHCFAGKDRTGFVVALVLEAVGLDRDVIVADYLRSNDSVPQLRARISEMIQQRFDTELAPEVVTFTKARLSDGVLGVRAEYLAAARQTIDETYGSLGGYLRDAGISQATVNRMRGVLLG

[6] = target: T4, Tyrosine-protein phosphatase non-receptor type 2 (Homo sapiens, UniProt P17706); test: Inhibition of human PTPN2 expressed in Escherichia coli Rosetta 2 (DE3) using pNPP as substrate after 45 mins by spectrophotometric method
T4 sequence (P17706 whole entry): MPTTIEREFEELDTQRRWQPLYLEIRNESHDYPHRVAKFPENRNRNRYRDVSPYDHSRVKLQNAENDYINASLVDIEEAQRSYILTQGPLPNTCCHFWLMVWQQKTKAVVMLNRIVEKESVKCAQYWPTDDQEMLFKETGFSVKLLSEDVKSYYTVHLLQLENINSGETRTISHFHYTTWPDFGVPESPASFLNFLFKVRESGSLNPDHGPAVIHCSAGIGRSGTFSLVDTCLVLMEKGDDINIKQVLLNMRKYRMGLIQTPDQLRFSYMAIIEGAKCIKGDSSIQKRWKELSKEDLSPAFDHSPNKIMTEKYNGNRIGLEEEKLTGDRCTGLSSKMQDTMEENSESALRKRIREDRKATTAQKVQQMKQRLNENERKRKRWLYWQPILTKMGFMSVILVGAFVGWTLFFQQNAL

[7] = tested on: Mycobacterium tuberculosis; test: Antitubercular activity against Mycobacterium tuberculosis H37Rv after 5 days at 200 uM relative to control; assay type: functional; conditions: 120 h
Method in brief: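 M. tuberculosis grown in liquid culture with compound at a fixed 200 μM for 5 days. Growth inhibition expressed as percent of control.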

[8] = target: T5, Tyrosine-protein phosphatase non-receptor type 5 (Homo sapiens, UniProt P54829); test: Inhibition of human PTPN5 expressed in Escherichia coli Rosetta 2 (DE3) using pNPP as substrate after 45 mins by spectrophotometric method
T5 sequence (P54829 whole entry): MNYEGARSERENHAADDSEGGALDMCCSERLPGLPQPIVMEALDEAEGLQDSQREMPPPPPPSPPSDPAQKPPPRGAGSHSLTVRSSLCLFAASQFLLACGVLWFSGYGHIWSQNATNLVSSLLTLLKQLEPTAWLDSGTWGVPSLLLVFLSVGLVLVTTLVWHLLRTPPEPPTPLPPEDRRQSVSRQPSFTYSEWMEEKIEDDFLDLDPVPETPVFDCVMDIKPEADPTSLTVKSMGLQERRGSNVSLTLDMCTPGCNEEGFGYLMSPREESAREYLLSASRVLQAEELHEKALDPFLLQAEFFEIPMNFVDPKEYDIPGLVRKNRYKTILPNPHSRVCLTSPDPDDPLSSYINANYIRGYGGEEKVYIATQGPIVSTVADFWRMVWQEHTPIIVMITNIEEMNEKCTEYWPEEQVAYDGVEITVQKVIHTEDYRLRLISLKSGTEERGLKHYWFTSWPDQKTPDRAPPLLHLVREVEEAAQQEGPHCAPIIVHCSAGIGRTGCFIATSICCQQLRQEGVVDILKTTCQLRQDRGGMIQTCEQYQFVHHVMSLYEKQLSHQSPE

[9] = Inhibition of refolded rhodanese (unknown origin) preincubated with Escherichia coli GroEL/GroES for 60 mins by measuring rhodanese enzyme activity followed by compound addition by Fe(SCN)3 dye based spectrometric analysis; parameters: species or system Homo sapiens
[10] = tested on: Mycobacterium tuberculosis; test: Antitubercular activity against Mycobacterium tuberculosis H37Rv after 5 days; assay type: functional, organism-based; conditions: 120 h

Row | Structure (SMILES) | CC50 at 48 h [1] [µM] | IC50 [2] [µM] | IC50 [3] [µM] | CC50 at 48 h [4] [µM] | IC50 (HSP60/HSP10) [µM] | IC50 [5] [µM] | IC50 [6] [µM] | inhibition at 200 µM [7] [%] | IC50 [8] [µM] | IC50 [9] [µM] | EC50 [10] [µM]
1 | O=S(=O)(Nc1ccc2oc(-c3ccccc3)nc2c1)c1cccc(Cl)c1 | 45 | 88 | > 63 | 70 | > 100 | > 100 | 51 | 45 | > 100 | > 100 | 
2 | O=S(=O)(Nc1ccc(-c2nc3cc(NS(=O)(=O)c4cccc5nonc45)ccc3o2)cc1)c1cccc2nonc12 |  | 34 |  |  |  | 8.8 | 58 | 76 | 40 |  | > 200
3 | N#Cc1ccccc1S(=O)(=O)Nc1ccc(-c2nc3cc(NS(=O)(=O)c4ccccc4C#N)ccc3o2)cc1 |  | 56 |  |  |  | 18 | 69 | 85 | 47 |  | 113
4 | O=S(=O)(Nc1ccc2oc(-c3ccccc3)nc2c1)c1ccc(F)c(C(F)(F)F)c1 | 55 | 76 | > 63 | > 100 | 69 | 46 | 39 | 23 | 26 | > 100 | 
5 | O=S(=O)(Nc1ccc(-c2nc3cc(NS(=O)(=O)c4cccc(F)c4)ccc3o2)cc1)c1cccc(F)c1 |  | 36 |  |  |  | 13 | 32 | 48 | 31 |  | > 200
6 | CS(=O)(=O)Nc1ccc2oc(-c3ccc(NS(=O)(=O)c4ccc(Cl)s4)cc3)nc2c1 |  | 73 |  |  |  | 46 | > 100 | 85 | > 100 |  | 104
7 | CS(=O)(=O)Nc1ccc(-c2nc3cc(NS(C)(=O)=O)ccc3o2)cc1 |  | > 100 |  |  |  | > 100 | > 100 | 62 | > 100 |  | > 200
8 | O=S(=O)(Nc1ccc2oc(-c3ccccc3)nc2c1)c1ccc(O)cc1 | > 100 | 92 | > 63 | > 100 | 88 | 97 | > 100 | 9 | 84 | > 100 | 
9 | N#Cc1cccc(S(=O)(=O)Nc2ccc(-c3nc4cc(NS(=O)(=O)c5cccc(C#N)c5)ccc4o3)cc2)c1 |  | 37 |  |  |  | 33 | 48 | 65 | 44 |  | > 200
10 | COc1ccccc1S(=O)(=O)Nc1ccc(-c2nc3ccccc3o2)cc1 | > 100 | 54 | > 63 | > 100 | > 100 | 59 | 53 | 0 | 44 | > 100 | 
11 | CS(=O)(=O)Nc1ccc2oc(-c3ccccc3)nc2c1 | > 100 | > 100 | > 63 | > 100 | > 100 | > 100 | > 100 | 6 | > 100 | > 100 | 
12 | Nc1ccccc1S(=O)(=O)Nc1ccc(-c2nc3cc(NS(=O)(=O)c4ccccc4N)ccc3o2)cc1 |  | 34 |  |  |  | 17 | 25 | 58 | 51 |  | > 200
13 | O=S(=O)(Nc1ccc2oc(-c3ccccc3)nc2c1)c1ccccc1O | 32 | 76 | > 63 | 33 | 85 | 98 | > 100 | 18 | 68 | > 100 | 
14 | O=S(=O)(Nc1ccc(-c2nc3cc(NS(=O)(=O)c4ccccc4Br)ccc3o2)cc1)c1ccccc1Br |  | 24 |  |  |  | 20 | 28 | 50 | 31 |  | > 200
15 | O=S(=O)(Nc1ccc(-c2nc3cc(NS(=O)(=O)c4ccc5ccccc5c4)ccc3o2)cc1)c1ccc2ccccc2c1 |  | 4.3 |  |  |  | 4.4 | 24 | 0 | 6.2 |  | 
16 | Cc1ccc(S(=O)(=O)Nc2ccc(-c3nc4cc(NS(=O)(=O)c5ccc(C)cc5)ccc4o3)cc2)cc1 |  | 14 |  |  |  | 6.9 | 18 | 0 | 14 |  | 
17 | COc1ccc(Cl)cc1S(=O)(=O)Nc1ccc(-c2nc3cc(NS(=O)(=O)c4ccc(Cl)s4)ccc3o2)cc1 |  | 6.4 |  |  |  | 3.4 | 16 | 33 | 11 |  | 
18 | COc1ccc(S(=O)(=O)Nc2ccc(-c3nc4cc(NS(=O)(=O)c5ccc(Cl)s5)ccc4o3)cc2)cc1 |  | 11 |  |  |  | 11 | 16 | 25 | 16 |  | 
19 | O=S(=O)(Nc1ccc(-c2nc3cc(NS(=O)(=O)c4ccc(Cl)s4)ccc3o2)cc1)c1ccc(Cl)c(Cl)c1 |  | 6.9 |  |  |  | 2.3 | 12 | 0 | 9.8 |  | 
20 | O=S(=O)(Nc1ccc(-c2nc3cc(NS(=O)(=O)c4ccc(Br)cc4)ccc3o2)cc1)c1ccc(Br)cc1 |  | 11 |  |  |  | 3.6 | 18 | 0 | 11 |  | 
21 | COc1cccc(S(=O)(=O)Nc2ccc(-c3nc4cc(NS(=O)(=O)c5cccc(OC)c5)ccc4o3)cc2)c1 |  | 18 |  |  |  | 9.4 | 16 | 0 | 22 |  | 
